The source made the active and inactive calls. The calls are words filed in the database; no cut-off is given here.
Experiments:
HCT-116 [1] = experiment: Induction of apoptosis in human HCT116 cells at 5.10 uM after 48 hrs; assay type: functional
In short: (§1)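 After 24 or 48 h of drug exposure, all cells were collected, combining trypsinised adherent cells with floating cells from the medium. Cells (1 × 10^6) were fixed in cold 70% ethanol overnight at −20 °C and stained with DAPI (10 µg/mL) for 30 min in the dark at RT. Under fluorescence microscopy, 300 cells per sample were scored, with condensed or fragmented nuclei counted as apoptotic.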

HeLa [2] = experiment: Induction of apoptosis in human HeLa cells at 7.80 uM after 24 hrs; assay type: functional; in short: as §1
HCT-116 [3] = experiment: Cell cycle arrest in human HCT116 cells assessed as accumulation at G2/M phase at 5.10 uM after 24 hrs; assay type: functional
In short: (§2)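 Cells seeded at 8 · 10^5 per 60 mm dish, allowed to settle 24 h (37 °C, 5% CO2), then exposed to the drug for 24 or 48 h. Adherent plus floating cells (5 · 10^5) were fixed in cold 70% ethanol at −20 °C overnight, treated with RNase A (100 µg/mL) and stained with propidium iodide (20 µg/mL) in Vindelov's solution for 30 min at RT. Flow cytometry used 488 nm excitation, FL-2 at 585 ± 21 nm, and histograms were modelled for G0/G1, S and G2/M fractions.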

HCT-116 [4] = experiment: Induction of DNA fragmentation in human HCT116 cells after 24 hrs; assay type: functional, cell-based
In short: (§3)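 HCT-116 cells were treated for 24 or 48 h. Adherent and floating cells (5 × 10^5) were pooled, fixed in cold 70% ethanol and held overnight at −20 °C. Samples were treated with RNase A (100 µg/mL) and stained with propidium iodide (20 µg/mL) in Vindelov's solution for 30 min at RT. Flow cytometry used 488 nm excitation with emission at 585 nm. Subdiploid (subG0/G1) particles were scored on a logarithmic scale, with debris gated out on FSC × SSC.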

HeLa [5] = experiment: Induction of apoptosis in human HeLa cells at 7.80 uM after 48 hrs; assay type: functional; in short: as §1
DNA [6] = experiment: Binding affinity to calf thymus DNA at 50 uM by circular dichroism spectrophotometric titration; assay type: nucleic-acid assay; details: Bos taurus
HeLa [7] = experiment: Cytotoxicity against human HeLa cells after 48 hrs by MTT assay; assay type: functional, cell-based
HCT-116 [8] = experiment: Antiproliferative activity against human HCT116 cells assessed as increase of floating cells in total cell population at 5.10 uM after 24 hrs; assay type: functional
In short: (§4)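 Cells seeded (8 · 10^5 per 60 mm dish), allowed to settle 24 h at 37 °C, 5% CO2, then treated with a single concentration for 24 or 48 h. Adherent and floating cells counted by Coulter counter. Total cell number given as % of untreated control; floating cells as % of total cell number.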

HeLa [9] = experiment: Cell cycle arrest in human HeLa cells assessed as accumulation at G2/M phase at 7.80 uM after 48 hrs; assay type: functional; in short: as §2
HCT-116 [10] = experiment: Induction of DNA fragmentation in human HCT116 cells after 48 hrs; assay type: functional, cell-based; in short: as §3
HCT-116 [11] = experiment: Antiproliferative activity against human HCT116 cells assessed as decrease in total cell population at 5.10 uM after 24 hrs; assay type: functional; set-up: scale not given: the % may be the effect or the level left; in short: as §4
HeLa [12] = experiment: Antiproliferative activity against human HeLa cells assessed as increase of floating cells in total cell population at 7.80 uM after 48 hrs; assay type: functional; in short: as §4
HeLa [13] = experiment: Antiproliferative activity against human HeLa cells assessed as decrease in total cell population at 7.80 uM after 24 hrs; assay type: functional; set-up: scale not given: the % may be the effect or the level left; in short: as §4
HeLa [14] = experiment: Cytotoxicity against human HeLa cells after 72 hrs by MTT assay; assay type: functional, cell-based
HeLa [15] = experiment: Antiproliferative activity against human HeLa cells assessed as increase of floating cells in total cell population at 7.80 uM after 24 hrs; assay type: functional; in short: as §4
HeLa [16] = experiment: Cell cycle arrest in human HeLa cells assessed as accumulation at S phase at 7.80 uM after 24 hrs; assay type: functional; in short: as §2
HeLa [17] = experiment: Cell cycle arrest in human HeLa cells assessed as accumulation at G0/G1 phase at 7.80 uM after 24 hrs; assay type: functional; in short: as §2
HCT-116 [18] = experiment: Cell cycle arrest in human HCT116 cells assessed as accumulation at G2/M phase at 5.10 uM after 48 hrs; assay type: functional; in short: as §2
HCT-116 [19] = experiment: Cytotoxicity against human HCT116 cells after 72 hrs by MTT assay; assay type: functional, cell-based; details: Homo sapiens, HCT-116, 72 h
HCT-116 [20] = experiment: Cytotoxicity against human HCT116 cells after 48 hrs by MTT assay; assay type: functional, cell-based; details: HCT-116, 48 h
HCT-116 [21] = experiment: Cell cycle arrest in human HCT116 cells assessed as accumulation at S phase at 5.10 uM after 24 hrs; assay type: functional; in short: as §2
HCT-116 [22] = experiment: Cell cycle arrest in human HCT116 cells assessed as accumulation at G0/G1 phase at 5.10 uM after 24 hrs; assay type: functional
In short: (§5)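 Adherent plus floating cells (5 · 10^5) collected 24 or 48 h after treatment, fixed in cold 70% ethanol at −20 °C overnight, washed in PBS. RNase A (100 µg/mL) and propidium iodide (20 µg/mL) in Vindelov's solution, 30 min at RT. Flow cytometry with 488 nm excitation, emission 585 ± 21 nm; % cells per cycle phase from DNA content histograms.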

HCT-116 [23] = experiment: Cell cycle arrest in human HCT116 cells assessed as accumulation at S phase at 5.10 uM after 48 hrs; assay type: functional; in short: as §2
HCT-116 [24] = experiment: Induction of apoptosis in human HCT116 cells at 5.10 uM after 24 hrs; assay type: functional; in short: as §1
HCT-116 [25] = experiment: Cell cycle arrest in human HCT116 cells assessed as accumulation at G0/G1 phase at 5.10 uM after 48 hrs; assay type: functional; in short: as §5
DNA [26] = experiment: Binding affinity to calf thymus DNA at 4 uM by fluorescence spectrophotometric titration; assay type: nucleic-acid assay; details: Bos taurus
In short: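 ctDNA sonicated in TE buffer, concentration taken from A260 and given in base pairs. Compound (4 µM) in 0.01 M Tris, pH 7.4, 25 °C titrated with ctDNA (0–55 µM bp) until spectra stopped changing. Excitation 424 nm, slit widths 10 nm; binding constant derived from the change in emission.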

HeLa [27] = experiment: Cell cycle arrest in human HeLa cells assessed as accumulation at G2/M phase at 7.80 uM after 24 hrs; assay type: functional; in short: as §2
HCT-116 [28] = experiment: Antiproliferative activity against human HCT116 cells assessed as increase of floating cells in total cell population at 5.10 uM after 48 hrs; assay type: functional; in short: as §4
HCT-116 [29] = experiment: Antiproliferative activity against human HCT116 cells assessed as decrease in total cell population at 5.10 uM after 48 hrs; assay type: functional; set-up: scale not given: the % may be the effect or the level left; in short: as §4
HeLa [30] = experiment: Antiproliferative activity against human HeLa cells assessed as decrease in total cell population at 7.80 uM after 48 hrs; assay type: functional; set-up: scale not given: the % may be the effect or the level left; in short: as §4
HeLa [31] = experiment: Cell cycle arrest in human HeLa cells assessed as accumulation at G0/G1 phase at 7.80 uM after 48 hrs; assay type: functional; in short: as §2
HeLa [32] = experiment: Cell cycle arrest in human HeLa cells assessed as accumulation at S phase at 7.80 uM after 48 hrs; assay type: functional; in short: as §2

Activity (DNA [6]): Active
K (DNA [26]): 1.7 ×10⁵ /M
SMILES: CCCCCNC(=O)Nc1ccc2cc3ccc(NC(=O)NCCCCC)cc3nc2c1.Cl
Activity (HCT-116 [1]): 11.33%
Activity (HeLa [2]): 1.33%
Activity (HCT-116 [3]): 44.05%
Activity (HCT-116 [4]): Active
Activity (HeLa [5]): 0.89%
IC50 (HeLa [7]): 7.78 µM
Activity (HCT-116 [8]): 78.81%
Activity (HeLa [9]): 10.39%
Activity (HCT-116 [10]): Active
Activity (HCT-116 [11]): 45.85%
Activity (HeLa [12]): 3.62%
Activity (HeLa [13]): 87.47%
IC50 (HeLa [14]): 13.3 µM
Activity (HeLa [15]): 3.86%
Activity (HeLa [16]): 25.46%
Activity (HeLa [17]): 61%
Activity (HCT-116 [18]): 37.04%
IC50 (HCT-116 [19]): 3.48 µM
IC50 (HCT-116 [20]): 5.12 µM
Activity (HCT-116 [21]): 17.34%
Activity (HCT-116 [22]): 38.62%
Activity (HCT-116 [23]): 22.16%
Activity (HCT-116 [24]): 10.67%
Activity (HCT-116 [25]): 40.8%
Activity (HeLa [27]): 13.54%
Activity (HCT-116 [28]): 88.58%
Activity (HCT-116 [29]): 21.22%
Activity (HeLa [30]): 101.34%
Activity (HeLa [31]): 72.24%
Activity (HeLa [32]): 17.38%

— ChEMBL document CHEMBL1157145, “Cytotoxic activity of proflavine diureas: synthesis, antitumor, evaluation and DNA binding properties of 1',1''-(acridin-3,6-diyl)-3',3''-dialkyldiureas” (Bioorg Med Chem, 2008)
